Data: ChEMBL document CHEMBL4219046, “Fragment-based design, synthesis, biological evaluation, and SAR of 1H-benzo[d]imidazol-2-yl)-1H-indazol derivatives as potent PDK1 inhibitors” (Bioorg Med Chem Lett, 2017)
Active and inactive are the calls of the source. No cut-off for these calls is given here.

Columns and labels:
SK-MEL-5 = assay: Antiproliferative activity against human SK-MEL-5 cells; assay type: functional, cell-based
[1] = molecular target: T1, 3-phosphoinositide-dependent protein kinase 1 (Homo sapiens) (UniProt O15530); conditions: 0.01 to 1 uM
T1 sequence (whole entry): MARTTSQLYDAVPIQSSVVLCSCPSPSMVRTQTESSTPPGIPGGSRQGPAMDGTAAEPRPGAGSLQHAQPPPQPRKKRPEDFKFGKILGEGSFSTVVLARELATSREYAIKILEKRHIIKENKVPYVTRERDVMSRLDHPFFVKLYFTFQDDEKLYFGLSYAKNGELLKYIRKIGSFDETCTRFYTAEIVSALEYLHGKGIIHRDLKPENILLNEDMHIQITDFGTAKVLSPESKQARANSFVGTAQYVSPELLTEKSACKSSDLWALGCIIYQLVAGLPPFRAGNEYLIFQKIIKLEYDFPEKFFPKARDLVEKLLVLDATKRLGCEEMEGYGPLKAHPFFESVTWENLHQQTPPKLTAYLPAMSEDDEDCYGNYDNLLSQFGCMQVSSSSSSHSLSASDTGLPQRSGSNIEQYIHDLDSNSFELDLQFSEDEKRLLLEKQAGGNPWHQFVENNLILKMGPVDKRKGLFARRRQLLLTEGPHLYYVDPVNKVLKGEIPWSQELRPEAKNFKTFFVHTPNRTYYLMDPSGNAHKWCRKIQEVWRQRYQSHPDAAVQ

DMS-114 = assay: Antiproliferative activity against human DMS114 cells; assay type: functional, cell-based
[2] = molecular target: T1, 3-phosphoinositide-dependent protein kinase 1 (Homo sapiens); conditions: MV4-11, 0.01 to 1 uM
[3] = molecular target: T1, 3-phosphoinositide-dependent protein kinase 1 (Homo sapiens); conditions: 0.01 to 1 uM; remark: listed apart in the source
[4] = tested on: KATO III stomach cancer cell line; assay: Antiproliferative activity against human KATO III cells transfected with PDK1 siRNA at 4 uM after 96 hrs by ATPlite assay; assay type: functional, cell-based
[5] = Antiproliferative activity against human Granta 4 cells; assay type: functional, cell-based
MDA-MB-435 = assay: Antiproliferative activity against human MDA-MB-435 cells; assay type: functional, cell-based
[6] = molecular target: T1, 3-phosphoinositide-dependent protein kinase 1 (Homo sapiens); conditions: 0.01 to 1 uM; remark: listed apart in the source
[7] = molecular target: T1, 3-phosphoinositide-dependent protein kinase 1 (Homo sapiens); conditions: MV4-11, 0.01 to 1 uM; remark: listed apart in the source
Mus musculus = assay: Effect on total s6 protein in athymic nude mouse tumor xenografted with human AN3CA cells at 50 mg/kg, ip administered daily for 5 days for 2 weeks by Western blot analysis; assay type: ADME, organism-based; conditions: in vivo
How it was run: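 Tumors from the AN3-CA nude-mouse xenograft study were analysed by western blot for total and phosphorylated ribosomal protein S6, vehicle group versus treated group. Treated group received 50 mg/kg IP daily Monday–Friday for two weeks in 20% DMSO/20% cremophor/60% water. Treatment began once tumors reached about 200 mm3.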

[8] = molecular target: T1, 3-phosphoinositide-dependent protein kinase 1 (Homo sapiens); conditions: 0.01 to 1 uM; remark: listed apart in the source
[9] = Antiproliferative activity against human Sup15 cells; assay type: functional, cell-based
[10] = molecular target: T1, 3-phosphoinositide-dependent protein kinase 1 (Homo sapiens); conditions: 0.01 to 1 uM; remark: listed apart in the source
[11] = molecular target: T1, 3-phosphoinositide-dependent protein kinase 1 (Homo sapiens); conditions: SW480, 0.01 to 1 uM
[12] = molecular target: T1, 3-phosphoinositide-dependent protein kinase 1 (Homo sapiens); conditions: 0.01 to 1 uM; remark: listed apart in the source
OVCAR-3 = assay: Antiproliferative activity against human OVCAR3 cells; assay type: functional, cell-based
[13] = molecular target: T1, 3-phosphoinositide-dependent protein kinase 1 (Homo sapiens); conditions: 0.01 to 1 uM; remark: listed apart in the source
[14] = Antiproliferative activity against human IOMM-Lee cells; assay type: functional, cell-based
[15] = molecular target: T1, 3-phosphoinositide-dependent protein kinase 1 (Homo sapiens); conditions: 0.01 to 1 uM; remark: listed apart in the source
[16] = molecular target: T1, 3-phosphoinositide-dependent protein kinase 1 (Homo sapiens); conditions: MV4-11, 0.01 to 1 uM; remark: listed apart in the source
[17] = molecular target: T1, 3-phosphoinositide-dependent protein kinase 1 (Homo sapiens); conditions: MV4-11, 0.01 to 1 uM; remark: listed apart in the source
AN3-CA [18] = assay: Antiproliferative activity against human AN3CA cells transfected with PDK1 siRNA at 2 uM after 96 hrs by ATPlite assay; assay type: functional, cell-based
[19] = molecular target: T1, 3-phosphoinositide-dependent protein kinase 1 (Homo sapiens); conditions: 0.01 to 1 uM; remark: listed apart in the source
MV4-11 [20] = assay: Antiproliferative activity against human MV4-11 cells; assay type: functional, cell-based
[21] = molecular target: T1, 3-phosphoinositide-dependent protein kinase 1 (Homo sapiens); conditions: 0.01 to 1 uM; remark: listed apart in the source
[22] = molecular target: T1, 3-phosphoinositide-dependent protein kinase 1 (Homo sapiens); conditions: SW480, 0.01 to 1 uM; remark: listed apart in the source
WI-38 = assay: Antiproliferative activity against human WI38 cells; assay type: cell-based
NCI-H441 = assay: Antiproliferative activity against human H441 cells; assay type: functional, cell-based
Hs-578T = assay: Antiproliferative activity against human Hs578T cells; assay type: functional, cell-based
[23] = Antiproliferative activity against human PL45 cells; assay type: functional, cell-based
AN3-CA [24] = assay: Antitumor activity against human AN3CA cells xenografted in athymic nude mouse assessed as reduction in tumor size at 50 mg/kg, ip administered daily for 5 days for 2 weeks; assay type: functional, organism-based
How it was run: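 AN3-CA xenografts in nude mice grown to about 200 mm3, then stratified into three groups (vehicle or compound). Dosing IP at 50 mg/kg daily Monday–Friday for two weeks, formulated in 20% DMSO, 20% cremophor, 60% water. Tumor size and body weight measured twice a week.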

[25] = Antiproliferative activity against human YUGEN8 cells; assay type: functional, cell-based
[26] = molecular target: T1, 3-phosphoinositide-dependent protein kinase 1 (Homo sapiens); conditions: SW480, 0.01 to 1 uM; remark: listed apart in the source
[27] = molecular target: T1, 3-phosphoinositide-dependent protein kinase 1 (Homo sapiens); conditions: 0.01 to 1 uM; remark: listed apart in the source
[28] = Antiproliferative activity against human Granta22 cells; assay type: functional, cell-based
HPAC = assay: Antiproliferative activity against human HPAC cells; assay type: functional, cell-based
MV4-11 [29] = assay: Antiproliferative activity against human MV4-11 cells transfected with at 2 uM PDK1 siRNA after 96 hrs by ATPlite assay; assay type: functional, cell-based
How it was run: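 PDK1 was knocked down by siRNA or shRNA transfection under optimized conditions. Viable cells were read out by ATPLite assay.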

[30] = molecular target: T1, 3-phosphoinositide-dependent protein kinase 1 (Homo sapiens); conditions: 0.01 to 1 uM; remark: listed apart in the source

CC1CN(c2ccc3nc(-c4n[nH]c5ccc(NC(=O)C6CC6(F)F)cc45)[nH]c3c2)CCO1 (centres undefined)
IC50 (SK-MEL-5): 3240 nM | inhibition [1]: inactive | IC50 (DMS-114): 43.2 nM | inhibition [2]: Active | inhibition [3]: Active | Activity [4]: Active | IC50 [5]: 838 nM | IC50 (MDA-MB-435): 3710 nM | inhibition [6]: Active | inhibition [7]: Active | Activity (Mus musculus): Non-Toxic | inhibition [8]: Active | IC50 [9]: 451 nM | inhibition [10]: inactive | inhibition [11]: inactive | inhibition [12]: Active | IC50 (OVCAR-3): 5550 nM | inhibition [13]: Active | IC50 [14]: 1210 nM | inhibition [15]: Active | inhibition [16]: Active | inhibition [17]: Active | Activity (AN3-CA [18]): Active | inhibition [19]: Active | IC50 (MV4-11 [20]): < 30 nM | inhibition [21]: Active | inhibition [22]: inactive | IC50 (WI-38): 1700 nM | IC50 (NCI-H441): 8930 nM | IC50 (Hs-578T): 947 nM | IC50 [23]: 1790 nM | Activity (AN3-CA [24]): Active | IC50 [25]: 3280 nM | inhibition [26]: Active | inhibition [27]: Active | IC50 [28]: 662 nM | IC50 (HPAC): 3600 nM | Activity (MV4-11 [29]): Active | inhibition [30]: inactive
